# NR2E3 ag-1 – agonists of human NR2E3 nuclear receptor. CHO-S Gal4-NCOR/VP16-NR2E3 two-hybrid, luciferase. inhibition of corepressor binding, % at 3.98 µM. actives 0.35% (n = 360,000). AID 602229;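 active = inhibition above the mean of all tested compounds plus 3 SD, cut at about 70% in these data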;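 also: 0% = DMSO with NR2E3 transfected cells and 100% = cells lacking NR2E3 construct; higher means lower luciferase signal from less NR2E3 corepressor binding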
# NR2E3 ag-2 – agonists of human nuclear receptor NR2E3. GST-NR2E3/biotin-RetCOR TR-FRET, 1536-well. inhibition of corepressor binding, % at 4.78 µM. actives 0.12% (n = 320,000). AID 2300;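 active = percent inhibition above the cutoff of mean plus 3 SD of all tested compounds, set per screening campaign, cut at about 20% in these data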;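 also: 0% = DMSO wells and 100% = biotin wells as full block of FRET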
#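 Test system: GST-NR2E3 and biotin-RetCOR proteins | Quantity: 1.35 nM GST-tagged NR2E3 final | Medium: Tris pH 7.5 | Also added: 7 nM biotin-RetCOR | Dosing: Compound at 4.8 µM, single dose | Timing: 5 h at 4 °C | Detection: Time-resolved FRET | Read-out basis: Percent inhibition | Benchmarks: Biotin wells as high control, 0.6% DMSO wells as low control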
# PG9 Ab binder – binds the HIV-1 gp120 antibody PG9; TR-FRET gp120-PG9 antibody binding; inhibition, % at 6.7 µM; actives 0.43% (n = 360,000); AID 624416; in the data active = inhibition above about 8.5%
# Rev-erbA mod – Rev-erb alpha (human) modulation; actives 0.79% (n = 370,000); Rev-erbα–FITC-DNA binding, fluorescence polarization, 90 min; AID 1259318; activity, % at 10 µM;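 active = activity above about 14%, limit read from the data; passing the limit was not always enough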;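 also: 0% = DMSO wells with 35 nM protein and 100% = DMSO wells with 750 nM protein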
# Target sequence (P20393 whole entry, looked up): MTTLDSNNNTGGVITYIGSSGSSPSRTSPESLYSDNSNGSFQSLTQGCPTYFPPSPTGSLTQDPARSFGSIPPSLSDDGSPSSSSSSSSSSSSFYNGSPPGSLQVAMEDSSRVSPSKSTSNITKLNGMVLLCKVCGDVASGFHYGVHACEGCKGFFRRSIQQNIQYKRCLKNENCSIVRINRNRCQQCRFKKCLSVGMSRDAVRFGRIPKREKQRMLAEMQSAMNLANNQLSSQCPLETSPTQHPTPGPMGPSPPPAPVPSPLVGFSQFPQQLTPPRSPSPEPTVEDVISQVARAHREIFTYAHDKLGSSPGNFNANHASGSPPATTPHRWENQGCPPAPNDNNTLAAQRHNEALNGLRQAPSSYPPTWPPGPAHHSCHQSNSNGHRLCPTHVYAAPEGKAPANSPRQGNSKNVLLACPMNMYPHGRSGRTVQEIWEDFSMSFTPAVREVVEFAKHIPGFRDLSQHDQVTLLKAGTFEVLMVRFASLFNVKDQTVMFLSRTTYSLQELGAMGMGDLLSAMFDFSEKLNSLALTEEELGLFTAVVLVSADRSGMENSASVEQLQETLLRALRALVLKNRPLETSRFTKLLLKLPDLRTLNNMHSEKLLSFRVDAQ
# Rev-erbA confirm – confirmation of modulators of human Rev-erb alpha DNA binding. shares compounds with Rev-erbA mod. Rev-erb alpha FITC-DNA binding, fluorescence polarization, 90 min. activation, % at 25 µM. actives 61% (n = 3,000). AID 1259319;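 active = activation at or above a set limit, or at least 3 SD above the negative control mean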;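 also: 0% = 35 nM protein with DMSO and 100% = 750 nM protein high control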
# RORg DNA counter – counter-screen for Rev-erb alpha modulators: RORgamma DNA binding | shares compounds with Rev-erbA mod | purified RORgamma protein-FITC-DNA binding, fluorescence polarization | IC50, µM | actives 8% (n = 910) | AID 1259320;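 active = Compounds whose fitted half-maximal concentration for disrupting protein-DNA binding is below 10 micromolar; the record names Rev-erb in its text, so the target is in doubt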
# The depositor's hits bear a star; . = not tested or not shown. Only some compounds are listed: those with a hit (about 1.4% of all), similar ones and a draw of the others.
SMILES,NR2E3 ag-1,NR2E3 ag-2,PG9 Ab binder,Rev-erbA mod,Rev-erbA confirm,others
CC(=O)c1sc2c(c1OC(=O)c1ccc(Cl)cc1)c(=O)n(-c1ccccc1)c(=S)n2-c1ccccc1,9,.,-1,45*,10,
CC(C)Nc1nc(-c2cccnc2)nc(-c2ccccc2)c1C#N,-24,-2,0,23*,1,
CCOC(=O)c1ccc(NC(=O)C2CC(O)CN2S(=O)(=O)c2ccc(C)cc2)cc1 (stereo not drawn),2,.,1,21*,1,
CCCCn1c(=O)[nH]c(=O)c2c1nc(-c1ccc(OCCC)c(OCC)c1)n2C,-7,0,0,21*,-6,
CC(=O)Nc1cccc(Nc2nc(-c3ccccc3)nc3ccccc23)c1,-16,-3,0,-1,.,
CC(c1nc2ccccc2[nH]1)n1c(=O)c(-c2cccs2)nc2ccccc21 (stereo not drawn),.,.,0,30*,18*,
CC(C)OC(=O)CSc1nc(N)c(C#N)c(-c2cccs2)c1C#N,38,0,2,11,.,
Clc1nc2c(-c3ccccc3)nnn2c2ccccc12,-63,2,0,83*,68*,RORg DNA counter=>40
Nc1ccc(N2CCCCC2)c(S(=O)(=O)Nc2ccccc2Cl)c1,-11,3,1,8,.,
COc1cccc(CNC(=O)COC(=O)c2cc(Br)c(Br)s2)c1,1,6,1,21*,18*,
Nc1ccc(S(=O)(=O)N2CCc3ccccc32)cc1,14,4,1,5,.,
CCCCCCCCNC(=O)C1CSCCS(=O)(=O)N1Cc1ccc(F)cc1 (stereo not drawn),.,.,.,-1,.,
CCOC(=O)N1CCC(NC(=O)c2ccccc2C(=O)O)CC1,-8,-1,-2,-3,.,
CC(C)C[C@@H]1COc2cc(Br)ccc2S(=O)(=O)N1Cc1cn(CC2CCCCC2)nn1,.,.,.,-6,.,
Cc1ccccc1Cn1cc(NC(=O)c2cc(-c3ccco3)on2)cn1,2,1,-4,0,.,
O=C(Nc1scc(-c2ccccc2)c1C(=O)O)c1ccco1,-67,3,0,-1,.,
Nc1cc(=O)[nH]c(SCc2cccc3ccccc23)n1,-35,0,2,-5,.,
Cc1cc(NC(=O)COC(=O)C2CC(=O)N(c3ccc(Cl)cc3)C2)no1 (stereo not drawn),-7,2,0,22*,-8,
CC(=O)c1cccc(NC(=O)c2csc(-n3nc(C)cc3C(F)(F)F)n2)c1,-3,-3,-1,78*,70*,RORg DNA counter=>40
O=C(O)CSCC(=O)NC1CCSC1=O (stereo not drawn),.,.,.,-8,.,
Cc1ccc(C(=O)CSc2cnc3ccccc3n2)cc1C,6,6,2,30*,14,
O=[N+]([O-])c1ccccc1N=Nc1ccc(O)cc1O,23,.,-4,32*,17*,
O=C(NCC1CCCO1)c1cccc(S(=O)(=O)Nc2ccccc2Cl)c1 (stereo not drawn),31,.,-2,-3,.,
O=C(OCCN1C(=O)c2cccc3c(N4CCOCC4)ccc(c23)C1=O)c1ccc(Cl)cc1,-22,-2,-1,79*,119*,RORg DNA counter=>40
Cc1ccc(NC(=O)CN2CCN(c3nc(-c4ccccc4)cs3)CC2)cc1C,.,.,.,1,.,
SMILES,NR2E3 ag-1,NR2E3 ag-2,PG9 Ab binder,Rev-erbA mod,Rev-erbA confirm,others
CCCNC(=O)C1(C)CCN(C(=O)c2ccc(OC(F)F)cc2)C1 (stereo not drawn),-18,.,0,-3,.,
CCN(CC)S(=O)(=O)c1ccc2oc(C(=O)Nc3ccc(OC)cc3OC)c(C)c2c1,-33,-5,-1,-4,.,
CCn1cc(CN(C)S(=O)(=O)c2cccc([N+](=O)[O-])c2)cn1,-3,4,-1,2,.,
O=C(Nc1ccc(F)cc1)N[C@@H]1C[C@@H]2O[C@H](CO)CC[C@@H]2O[C@@H]1CCc1ccc(C2=CCCC2)cc1,.,.,.,4,.,
O=C(CNC(=O)Cc1ccccc1)NCC(=O)OCc1ccc(C(=O)c2ccccc2)cc1,-10,2,.,22*,20*,
COc1ccc(-n2nc(C(=O)NCC(=O)N3CCN(c4ccccn4)CC3)c3ccccc3c2=O)c(OC)c1,-71,2,-1,-3,.,
Cc1cc(C)c(S(=O)(=O)NCCc2ccncc2)c(C)c1,20,3,-1,-3,.,
O=[N+]([O-])c1cc(F)c2cccnc2c1O,29,3,-3,1,.,
COc1ccccc1NS(=O)(=O)c1ccc2c(c1)NC(=O)C(C)S2 (stereo not drawn),14,-1,-2,-5,.,
O=C(Nc1ccc(Oc2ccccc2)nc1)[C@H]1O[C@@H](n2ccc(=O)[nH]c2=O)[C@H](O)[C@@H]1O,-9,.,1,20*,-1,
CCN(CC)c1ccc2cc(C(C)=O)c(=O)oc2c1,5,-3,-5,36*,9,
Cc1cc(C)c2nc(/N=C(\N)NC(=O)c3ccccc3)nc(C)c2c1,4,2,-2,56*,15,
N#Cc1c(-c2ccccc2)cc(C2CC2)nc1SCC(=O)O,-12,-5,0,-7,.,
C#C[C@]1(O)CCC2C3CCc4cc(OC)ccc4C3CC[C@@]21C (stereo partly drawn),.,.,.,-4,.,
Oc1ccccc1-c1nc(N2CCCC2)c2ccccc2n1,-3,1,-2,134*,69*,RORg DNA counter=6.9*
COC(=O)c1c(-c2cccc(C)c2)csc1NC(=O)C1CCCO1 (stereo not drawn),-9,-3,1,24*,27*,
O=C(NCCN1CCOCC1)c1cc(-c2ccc(Br)cc2)on1,-11,5,1,-2,.,
COc1ccc(CN(CCN2CCOCC2)C(=O)c2cccc(F)c2)cc1OC,.,.,.,5,.,
CCOc1ccc(-n2c(SCC(=O)Nc3ccc(Br)cc3)nc3n[nH]c(C)c3c2=N)cc1,-1,7,5,14,.,
CCCCCCCCN1CCS(=O)(=O)N(Cc2ccc(Cl)cc2)C(C(=O)OC)C1 (stereo not drawn),.,.,.,1,.,
N#Cc1ccc(Oc2ccc(-c3nc4ccccc4nc3-c3ccccc3)cc2)cc1C#N,-13,6,2,23*,38*,RORg DNA counter=>40
COc1ccc(CCn2c(-c3ccc(F)cc3)nc3c(c(=O)c4ccccc4n3C)c2=O)cc1OC,-34,-2,1,41*,16,
COc1ccc(C#Cc2ccc(C3=CC(=O)CC(C)(C)C3=O)cc2)cc1,-84,.,4,153*,51*,RORg DNA counter=>40
Cc1ccc(C(=O)CNc2cccc([N+](=O)[O-])c2)cc1,-3,1,-3,15*,-2,
Cc1cc(C(=O)Nc2ccc(Cl)c(Cl)c2)n(-c2ccccc2)n1,.,.,.,-2,.,
Cc1cc(C)c2cc(C#N)c(N3CCCN(S(=O)(=O)c4ccccc4)CC3)nc2c1,.,7,.,.,.,
CCOC(=O)c1ccc2c(c1)sc(=NC(=O)c1ccco1)n2CCOC,-7,1,8,35*,25*,
